High-throughput results (PubChem BioAssay)
PAD4 FP inh: blocks human protein arginine deiminase 4; Q9UM07; 330,000 compounds, 0.41% hits; AID 485272; inhibition, % at 6.36 µM; recombinant PAD4, RCA probe fluorescence polarization;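 active = percent inhibition above a cutoff equal to the mean of all tested compounds plus 3 SD, cut at about 15% in these data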
Target sequence (Q9UM07 whole entry, looked up): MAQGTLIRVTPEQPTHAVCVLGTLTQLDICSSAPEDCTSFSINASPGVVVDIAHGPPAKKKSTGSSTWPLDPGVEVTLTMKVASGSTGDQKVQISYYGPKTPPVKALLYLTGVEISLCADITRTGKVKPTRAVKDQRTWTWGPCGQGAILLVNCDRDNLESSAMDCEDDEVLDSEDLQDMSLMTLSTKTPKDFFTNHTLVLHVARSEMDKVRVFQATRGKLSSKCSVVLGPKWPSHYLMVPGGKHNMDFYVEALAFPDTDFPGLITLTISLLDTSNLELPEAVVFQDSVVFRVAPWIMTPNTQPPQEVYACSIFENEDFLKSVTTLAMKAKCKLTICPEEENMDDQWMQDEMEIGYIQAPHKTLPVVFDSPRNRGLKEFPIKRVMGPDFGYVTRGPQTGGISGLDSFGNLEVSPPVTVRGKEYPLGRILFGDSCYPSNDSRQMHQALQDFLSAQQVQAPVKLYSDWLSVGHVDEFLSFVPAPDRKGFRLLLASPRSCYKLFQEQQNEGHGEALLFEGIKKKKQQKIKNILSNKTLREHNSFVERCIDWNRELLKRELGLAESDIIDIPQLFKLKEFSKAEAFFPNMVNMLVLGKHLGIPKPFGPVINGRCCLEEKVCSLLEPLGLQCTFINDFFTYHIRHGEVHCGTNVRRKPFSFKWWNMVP
TCR-CD3 inh: human TCR-CD3 binding inhibition; TAMRA-labeled TCR probe fluorescence, biochemical; 360,000 compounds, 0.37% hits; AID 651800; inhibition, % at 9.4 µM; in the data active = inhibition above about 19%;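 note: recombinant mutant TCR 2C K166C tagged with TAMRA read by polarization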
HTRA1 inhibitor: blocks human HTRA1 serine peptidase; 340,000 compounds, 0.5% hits; AID 504803; recombinant HTRA1, FP-rhodamine activity-based probe, fluorescence polarization; inhibition, % at 5.96 µM; Q92743; in the data active = inhibition above about 36%
SIAE primary: blocks human sialic acid acetylesterase; Q9HAT2; SIAE FP-Rh probe binding, fluorescence polarization; inhibition, % at 9.66 µM; 370,000 compounds, 0.69% hits; AID 1053197;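 active = inhibition above a cutoff: mean of compounds within the control limits plus 3 SD of those, cut at about 17% in these data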
PRMT1 inh: PRMT1 (human) inhibition, primary screen; Q99873; recombinant PRMT1, activity-based probe fluorescence polarization; inhibition, % at 2.79 µM; 370,000 compounds, 1.3% hits;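 active = inhibition above about 21% made by adding two undisclosed values, limit read from the data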
ABHD4 inh: inhibits mouse alpha/beta hydrolase domain 4. Q8VD66. purified mABHD4, FP-Rh probe fluorescence polarization. inhibition, % at 8.92 µM. 370,000 compounds, 0.54% hits. AID 720543;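 active = inhibition exceeding the mean over every tested compound plus 3 SD, cut at about 30% in these data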
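Assay system: wild-type mouse ABHD4 protein; compound: single nominal dose of 8.92 µM, 0.89% DMSO final; schedule: 45 min + 60 min at 25 °C; measured by: FP readout, ex 525 nm / em 598 nm; evaluation: % inhibition of FP-Rh probe binding versus controls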
SIAE inh conf: confirmation of human SIAE inhibitors; shares compounds with SIAE primary; SIAE FP-Rh activity-based probe, fluorescence polarization; inhibition, % at 9.66 µM; 2,300 compounds, 13% hits;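 active = mean inhibition of the replicates above the hit cutoff set in the primary screen, cut at about 17% in these data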;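 note: inhibitors lower polarization as more probe stays unbound to SIAE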
Numbers stand for hits; – = inactive; · = no result shown. An excerpt weighted towards active compounds, which were near 2.9% of everything screened.

SMILES	PAD4 FP inh	TCR-CD3 inh	HTRA1 inhibitor	SIAE primary	PRMT1 inh	ABHD4 inh	SIAE inh conf
CC(C)(C)CCN1CCC[C@H](NC(=O)COc2ccc(F)c(Cl)c2)C1	·	·	·	–	–	–	·
CCC[C@H]1[C@@H](OC(=O)NCc2cccc(Cl)c2)CC[C@@]23CCCN2C(=O)CCC[C@@H]13	·	·	·	–	–	–	·
CCOC(=O)N1CCC(NC(=O)CSCc2nc(-c3ccc(OC)cc3)oc2C)CC1	–	–	–	–	–	–	·
O=C(CCNc1cccc(F)c1)c1cc2ccccc2o1	–	–	–	–	–	–	·
O=[N+]([O-])c1cccc(N/N=C/c2ccc(N3CCOCC3)cc2)c1	–	–	–	18	–	–	–
CCOc1ccccc1N1CCN(Cc2cccc(OC)c2O)CC1	–	–	–	–	–	–	·
COCCCN1C(=O)[C@H](CC(=O)NCC2CCCCC2)[C@]2(C(=O)OC)CCCCC=C12	·	·	·	–	–	–	·
O=C(C1CCCN1S(=O)(=O)c1cccc2ccccc12)N1CCN(c2ccccc2)CC1 (centres undefined)	·	·	·	–	–	–	·
COC1=C[C@H](C(=O)NCCNC(C)=O)[C@@]2(C)Cc3ccccc3[C@H]2CC1=O	·	·	·	–	–	–	·
Cc1cc(-c2n[nH]c(=S)n2/N=C/c2cccc(O)c2)n[nH]1	–	–	–	–	–	–	·
C#CCNC(=O)C[C@H]1C[C@@]2(C(=O)OC)C(=C[C@H](C(C)(C)C)O[C@@H]2C)N(Cc2ccc3c(c2)OCO3)C1=O	·	–	·	–	–	–	·
O=C(O)C1C2C=CC(C2)C1C(=O)NCCc1cccc(Cl)c1 (centres undefined)	–	–	–	22	–	–	–
CCN(CC)C(=O)CC[C@@H]1CC[C@]2(CCCN(C(=O)c3cccnc3)C2)O1	·	·	·	–	–	–	·
CCCOc1ccc(C(=O)N/N=C/c2c[nH]c3ccc(Br)cc23)cc1	–	–	–	19	–	–	–
COc1ccc2[nH]c3c(c2c1)CCN[C@]31C(=O)N(Cc2cn(Cc3ccccc3)nn2)c2ccc(F)cc21	·	·	·	–	–	–	·
CC1CCN(C2=C(NS(=O)(=O)c3ccc(Cl)cc3)C(=O)c3ccccc3C2=O)CC1	–	–	–	–	–	–	·
CCN1C(=O)/C(=C2/Sc3ccccc3N2CC)S/C1=N\c1ncn[nH]1	–	–	–	19	–	–	–
CCc1ccc(NC(=O)C(C)Sc2nnc(CN3CCCC3)o2)cc1 (centres undefined)	–	–	–	19	–	–	–
Cc1ccccc1P(=O)(CO)c1ccccc1C	–	–	–	178	–	–	–
Cc1cc2nc(C)c(Cl)c(=O)n2[nH]1	–	–	–	35	–	–	–
Cc1ccccc1NC(=O)CSCC(=O)Nc1ccccc1C	–	–	–	–	–	–	·
COCC(=O)N(c1ccc(C(C)(C)C)cc1)C(C(=O)NC(C)(C)C)c1cccnc1 (centres undefined)	·	·	·	–	–	–	·
COc1ccc(NC(=O)c2ccc(-c3ccc([N+](=O)[O-])cc3)o2)cc1OC	–	–	–	19	–	–	–
NC(=S)NNc1ccnc2cc(Cl)ccc12	–	–	–	20	–	–	–
COc1ccccc1C(=O)NC1CCCCN(Cc2cccc(C(F)(F)F)c2)C1=O (centres undefined)	·	·	·	–	–	–	·
SMILES	PAD4 FP inh	TCR-CD3 inh	HTRA1 inhibitor	SIAE primary	PRMT1 inh	ABHD4 inh	SIAE inh conf
CC1CCCC(C)N1C(=O)COC(=O)CCC(=O)c1ccc(F)cc1 (centres undefined)	–	–	–	–	–	–	·
COc1ccc(C2=Nn3c(nnc3-c3ccccc3OC)SC2)cc1OCC1CC1	–	–	–	28.6	–	–	27.4
O=C(Oc1cccc(-n2cnnn2)c1)C1CCCCC1	–	–	–	23	–	–	17
CCC(C)NC(=O)CS(=O)Cc1nc(-c2cccc(C)c2)oc1C (centres undefined)	–	–	–	25	–	–	–
COc1cc(/C=N/NC(=O)Cc2ccccc2)cc([N+](=O)[O-])c1O	–	–	–	–	–	–	·
O=c1[nH]c2cc3c(cc2cc1CN(Cc1ccc2c(c1)OCO2)Cc1nnnn1CC1CCCO1)OCO3 (centres undefined)	–	–	–	59	–	–	–
COc1ccc(-c2nc3ccccc3nc2-c2ccc(OC)cc2)cc1	–	–	–	–	–	–	·
COc1c(C(C)(C)C)cc(S(=O)(=O)N2c3ccccc3C[C@H]2C)cc1C(C)(C)C	·	·	·	–	–	–	·
O=C(NCCc1csc(-c2cccnc2)n1)c1ccc(Br)o1	–	–	–	18	–	–	–
COc1ccc(C(c2ccc(OC)cc2)N2CCN(C(=O)c3noc(C)c3[N+](=O)[O-])CC2)cc1	·	·	·	–	–	–	·
CC(=O)Nc1cc(-c2ccc(N3CCN(C)CC3)cc2)cn2c(-c3ccc(F)c(Cl)c3)cnc12	·	–	·	18	–	–	–
N#Cc1ccccc1CSc1nc(O)cc(=O)[nH]1	–	–	–	17	–	–	–
Cc1cc(C)c2c(N)c(C(=O)C(C)(C)C)sc2n1	–	–	–	–	–	–	·
COC(=O)C(CN)CN1C(=O)c2ccccc2C1=O (centres undefined)	·	·	·	–	–	–	·
CC1=C(C(=O)O)N2C(=O)C(NC(=O)c3nn(C)cc3Cl)C2SC1 (centres undefined)	–	–	–	–	–	–	·
O=C(NCc1ccc(Cl)cc1)c1cc2ccccn2n1	–	–	–	54	–	–	–
CN(c1ccccc1)c1nc(N)c(C#N)c(CC#N)c1C#N	–	–	–	–	–	–	·
C=CCN1C(=O)[C@@H](CC(=O)NCc2ccccc2)[C@]2(C(=O)OC)CCCCC=C12	·	·	·	–	–	–	·
COC(=O)C1CN(Cc2cn(CCC3OCCO3)nn2)CCS(=O)(=O)N1Cc1ccc(Cl)cc1 (centres undefined)	·	·	·	–	–	–	·
C[C@@H]1CN(c2ccc(N3CCNC[C@@H]3C)cc2C#N)CCN1Cc1ccccc1	·	–	·	19.5	–	–	–
O=C(O)c1ccc(Nc2nc(-c3ccccc3)cs2)cc1	–	–	–	–	–	–	·
CCOC(=O)C1=C(c2ccccc2)N=c2s/c(=C\c3cc(OC)c(OC)c(OC)c3)c(=O)n2C1c1cccs1 (centres undefined)	–	–	–	–	–	–	·
CS(=O)(=O)N1CCC(c2noc(-c3ccc(C(F)(F)F)cc3)n2)CC1	–	–	–	28	–	–	–
CC1CCN(C(=O)/C(=C\c2ccco2)NC(=O)c2ccccc2)CC1	–	–	–	23	–	–	–
COc1cccc(Nc2nc(CN)cs2)n1	·	–	·	22	–	–	–
COC(=O)C[C@H]1CC[C@H]2[C@H](COc3ccc(NS(=O)(=O)c4cccc(OC)c4)cc3C(=O)N2C)O1	·	·	·	–	–	–	·
C=CCN1[C@H](Cc2ccccc2)COc2cc(N3CCSCC3)ccc2S1(=O)=O	·	·	·	–	–	–	·
COc1cccc(/C=N/Nc2nc3ccccc3[nH]2)c1O	–	–	–	17	–	–	–
CSc1ccc(/C=C/C(=O)c2ccc(NC(=O)Cc3ccccc3)cc2)cc1	–	51.0	–	30.5	–	–	45.0
CCOC(=O)COc1cc(N2C(=O)CSCC2=O)c(Cl)cc1Cl	–	–	–	71	–	–	–
